Rows were chosen to be rich in hits. Some 0.55% of all compounds tested hit in one or more screens of this group.
TRPML3 ag: human TRPML3 channel agonists, primary screen, cell-based, HEK293 TRPML3-YFP, Fluo-8 calcium fluorescence, 3 µM. Mucolipin-3 (Homo sapiens), Q8TDD5. 100% = the carbachol control signal. activation, % at 3 µM. actives 0.29% (n = 220,000). AID 1448, 2008;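 active means activation above its plate's cutoff, the mean activation of the plate's test wells plus 3 SD, cut at about 12% in these data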
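Test system: TRPML3-YFP stable HEK293 cells. Doses: single point at 3 µM. Incubation: dye loading 1 h 37 °C then 30 min ambient, 125 s read. Signal: Fluo-8 calcium dye fluorescence, ex 470-495, em 515-575 nm. Measure: percent activation from peak-to-basal fluorescence ratio, scaled between DMSO and carbachol.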
OXTR ag: human OXTR agonists, primary screen, fluorescence, CHO-OTR cells, Fluo-8 calcium; Oxytocin receptor (Homo sapiens), P30559; Fluo-8 calcium fluorescence; normalized: DMSO 0%, oxytocin 100%; activation, % at 3 µM; actives 0.32% (n = 320,000); AID 2435, 2010;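 active means activation above the mean of all tested compounds plus 3 SD, cutoff set per screening run, cut at about 20% in these data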;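 further: peak over basal fluorescence ratio from a 100 s FLIPR kinetic read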
Target sequence (P30559 whole entry, looked up): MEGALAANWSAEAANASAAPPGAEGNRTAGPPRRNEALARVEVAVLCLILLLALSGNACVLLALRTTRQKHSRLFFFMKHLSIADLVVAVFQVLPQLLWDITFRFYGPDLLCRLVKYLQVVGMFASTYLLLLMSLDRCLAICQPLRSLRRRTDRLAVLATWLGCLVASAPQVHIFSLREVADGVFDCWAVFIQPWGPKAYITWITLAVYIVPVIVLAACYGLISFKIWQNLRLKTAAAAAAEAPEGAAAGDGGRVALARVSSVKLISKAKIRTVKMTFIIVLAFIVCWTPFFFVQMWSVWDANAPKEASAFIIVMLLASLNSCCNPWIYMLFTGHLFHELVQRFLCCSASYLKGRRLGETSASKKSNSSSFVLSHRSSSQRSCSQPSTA
V1aR counter: agonists of human V1a receptor, primary screen, counter-screen for OXTR agonist project, fluorescence, CHO-V1R cells | Vasopressin V1a receptor (Homo sapiens), P37288 | Fluo-8 calcium fluorescence, agonist mode; 0% DMSO, 100% 3 nM vasopressin | AID 2797, 2010 | activation, % at 3 µM | actives 0.25% (n = 320,000);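 active means activation above the mean activation of all tested compounds plus 3 SD, per screening run, cut at about 20% in these data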;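 further: signal is peak over basal fluorescence ratio across a 100 second FLIPR read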
zfTRPN1 agonist: zebrafish TRPN1 channel agonists, primary screen, cell-based, HEK293, calcium fluorescence | AID 1424, 2008 | transient receptor potential cation channel N1 (TRPN1/NompC), Danio rerio | HEK293 zebrafish TRPN1-YFP, Fluo-8 calcium fluorescence; 100% = response to 87 µM carbachol | activation, % at 3 µM | actives 0.18% (n = 220,000);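 active means activation above its plate's cutoff, the mean activation of test wells on that plate plus 3 SD, cut at about 19% in these data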
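System: zebrafish TRPN1-YFP in HEK293 cells / Dosing: 3 µM single point / Timing: dye loading 1 h at 37 °C, then 30 min room temperature / Signal: Fluo-8 calcium fluorescence, excitation 470-495 nm, emission 515-575 nm / Read-out basis: percent activation from peak over basal fluorescence ratio, control-normalized / Control set: high carbachol 87 µM, low DMSO alone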
OXTR potentiate: human OXTR potentiators, primary screen, fluorescence, CHO-OTR cells, Fluo-8 calcium; Oxytocin receptor (Homo sapiens), P30559; Fluo-8 calcium fluorescence, potentiator mode; 0% = oxytocin EC15, 100% = EC100; activation, % at 3 µM; actives 0.061% (n = 320,000);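 active means activation above that plate's cutoff, the mean activation of tested compounds plus 3 SD, cut at about 6.6% in these data, passing the limit was not always enough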
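Assay system: CHO cell line stably expressing human OTR. Reagent: EC15 oxytocin agonist. Dosing: single dose, 3.0 µM nominal final compound concentration. Timing: compound 6 min at room temperature before oxytocin, 100 s read. Signal: kinetic Fluo-8 calcium fluorescence. Controls: oxytocin EC15 low and EC100 high.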
OXTR pot confirm: human OXTR potentiators, confirmation, fluorescence, CHO-OTR cells, triplicate; 180 tested, under 10 active; shares compounds with OXTR potentiate; activation, % at 3 µM; AID 434985, 2010; Fluo-8 calcium fluorescence, potentiation; scaled from low-dose to maximal oxytocin;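 active means mean percent activation over triplicates above a cutoff set from solvent-only control plates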;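 further: compounds tested in the presence of an EC15 dose of oxytocin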
Hits are given with their value; i = inactive; nt = no result shown.

SMILES | TRPML3 ag | OXTR ag | V1aR counter | zfTRPN1 agonist | OXTR potentiate | OXTR pot confirm
COCCNC(=O)/C(C#N)=c1\s/c(=C\c2ccccc2OC(F)F)c(=O)n1Cc1ccccc1 | i | i | i | i | i | nt
CC1CCCC(NC(=O)COC(=O)c2ccccc2NC(=O)c2ccco2)C1C (centres undefined) | i | i | i | i | 10 | i
CCOC(=O)C1=C(C)NC(C)=C(C(=O)OCC)C1C(=O)OCC(=O)N(C)C | i | i | i | i | i | nt
COCCCN1CC(=O)N2C(c3ccccc3)c3[nH]c4ccccc4c3C[C@H]2C1=O (some centres undefined) | nt | i | i | nt | 8.7 | i
COc1ccc(C(=O)NNC(=O)c2ccc(F)c(S(=O)(=O)N3CCOCC3)c2)cc1 | nt | i | i | nt | 14 | i
Cn1c(=O)c2[nH]c(-c3ccccc3Cl)c(O)c2n(C)c1=O | i | i | i | i | 22 | i
COc1cccc(NC(=O)C2CCCO2)c1 (centres undefined) | nt | i | i | nt | i | nt
O=C(O)c1ccc2c(=O)n3c(nc2c1)/C(=C/c1ccccc1OC(F)F)CC3 | nt | i | i | nt | i | nt
CCOC(=O)c1ccc(N2C(=O)c3cccc4c(C(=O)O)ccc(c34)C2=O)cc1 | nt | i | i | nt | i | nt
Cc1ccc(CCNS(=O)(=O)c2cc(Br)cnc2N)cc1 | nt | i | i | nt | i | nt
Cc1cccc(N(CC(=O)NC2CCCC2)C(=O)c2nsc(Cl)c2Cl)c1C | i | i | i | i | i | nt
COC1CCCCC1Nc1cccc(SC)c1 (centres undefined) | i | i | i | i | 12 | i
CCc1cc2c(-c3ccccc3)cc(=O)oc2cc1OC(C)C(=O)NCC1CCC(C(=O)O)CC1 (centres undefined) | nt | i | i | nt | 9.8 | i
COc1ccc(S(=O)(=O)NCC2CCCN(Cc3cn(C)nc3C)C2)cc1 (centres undefined) | nt | i | i | nt | i | nt
CC1CCN(S(=O)(=O)c2cnc[nH]2)CC1 | nt | i | i | nt | 8.5 | i
O=C(OC(C(=O)NCc1ccccc1)c1ccccc1)c1ccco1 (centres undefined) | nt | i | i | nt | 13.8 | i
CC(=O)c1cc(CN2CCN(C(C)C)C(CCO)C2)cs1 (centres undefined) | i | i | i | i | 12 | i
CCn1cc(C(=O)NCC(OC)OC)c(=O)c2cc(S(=O)(=O)N3CCOCC3)ccc21 | nt | i | i | nt | 13 | i
Cc1ccc(S(=O)(=O)C2(C(=O)NC3CCCCC3C)CC2)cc1 (centres undefined) | i | i | i | i | 17 | i
COC(CNC(=O)c1cn(C)c2ccc(S(=O)(=O)N3CCOCC3)cc2c1=O)OC | nt | i | i | nt | i | nt
COc1cc(OC)cc(C(=O)N[C@H](C(=O)NC2CCCc3ccccc32)C(C)C)c1 (some centres undefined) | nt | i | i | nt | i | nt
CC[C@@]1(O)C(=O)OCc2c1cc1n(c2=O)Cc2cc3c(N)cccc3nc2-1 | nt | i | i | nt | 14.6 | i
Cc1ccc(SCC(=O)O/N=C(\N)c2cccc([N+](=O)[O-])c2)cc1 | i | i | i | i | i | nt
CN(CC(=O)NCc1ccncc1)S(=O)(=O)c1ccc(F)cc1 | i | i | i | i | 12 | i
O=C(COc1ccc(-c2nnco2)cc1)NCc1ccccc1Cl | i | i | i | i | i | nt
SMILES | TRPML3 ag | OXTR ag | V1aR counter | zfTRPN1 agonist | OXTR potentiate | OXTR pot confirm
O=C(NCCc1ccccc1)NC1CCCCC1 | i | i | i | i | 12 | i
CN(C)S(=O)(=O)c1ccc(N2CCCC2)c(C(=O)OCC(=O)N2CCN(c3ccccc3)CC2)c1 | nt | i | i | nt | i | nt
Cc1ccc(NC(=O)CN(C)C(=O)COc2ccccc2-c2ccccc2)cc1 | nt | i | i | nt | i | nt
COc1cc(C)nc(N(Cc2ccccc2)S(=O)(=O)c2ccccc2)n1 | i | i | i | i | i | nt
O=C(NC(=S)Nc1ccccc1N1CCOCC1)c1ccc(Br)cc1 | nt | i | i | nt | 14 | i
CCc1ccc(NC(=O)CS(=O)CC(=O)Nc2ccc(-n3cnnn3)c(C)c2)cc1 (centres undefined) | nt | i | i | nt | i | nt
Cc1ccc2c(CC(=O)NCCc3ccc(S(N)(=O)=O)cc3)coc2c1 | i | i | i | i | 9.3 | i
N#Cc1ccc(-c2nc3ccc(Br)cc3c(=O)n2O)cc1 | nt | i | i | nt | i | nt
COc1ccccc1-c1ccc(/C=C2/C=C(C)OC2=O)o1 | i | i | i | i | i | nt
Cc1ccc2c(c1)-n1c(nc3cc(Cl)ccc3c1=O)C(CC(C)C)NC2=O (centres undefined) | nt | i | i | nt | 13 | i
Cc1cccc(-n2ccnc2SCC(=O)N2CCCc3ccccc32)c1C | i | i | i | i | i | nt
Cc1noc(C)c1COC(=O)c1ccc(F)c(S(=O)(=O)N2CCCCC2)c1 | i | i | i | i | i | nt
CCN1C(=O)N(CC)c2cccc3cccc1c23 | nt | i | i | nt | 11 | i
CCCCn1c(N)c(N(CC(C)C)C(=O)c2ccc(-c3ccc(Cl)cc3)o2)c(=O)[nH]c1=O | nt | i | i | nt | i | nt
O=C(N/N=C/c1cn(-c2ccccc2)nc1-c1ccccc1)c1ccco1 | i | i | i | i | 9.9 | i
Cc1nn(C)c(C)c1NC(=O)COc1ccc(Cl)cc1Br | nt | i | i | nt | i | nt
CCn1c(SCC(=O)N/N=C(\C)c2ccncc2)nnc1-c1ccc(C)cc1 | i | i | i | i | i | nt
Cn1c(SCC(=O)Nc2ccc3c(c2)OCCO3)nnc1C1CC1 | nt | i | i | nt | i | nt
O=C1CCC(=O)N1c1ccccc1OS(=O)(=O)c1ccccc1 | nt | i | i | nt | i | nt
O=C(O)c1ccc2c(c1)C(=O)N(Cc1ccc3c(c1)OCO3)C2=O | i | i | i | i | 11.1 | i
Cc1cccn2cc(CNC(=O)c3ccc(Br)o3)nc12 | i | i | i | i | 12.3 | i
COC(=O)c1c(C)noc1-c1snnc1C | i | i | i | i | 11 | i
CCN(Cc1nc(-c2ccc(C)cc2)no1)C(=O)c1ccco1 | nt | i | i | nt | i | nt
CCc1c(C)sc(NC(=O)Cc2ccccc2OC)c1C(=O)N1CCOCC1 | nt | i | i | nt | i | nt
O=C(/C=C/c1cccs1)Nc1ccc([N+](=O)[O-])cc1 | i | i | i | i | i | nt
CCOC(=O)N[C@H](Cc1c[nH]c2ccccc12)C(=O)NC1CC1 | i | i | i | i | 10.4 | i
COc1ccc2nc(NC(=O)CSc3nnc(C)s3)sc2c1 | i | i | i | i | 10 | i
CCOc1ccc(Cl)cc1S(=O)(=O)N1CCCC1 | i | i | i | i | i | nt
CCn1c(SCC(=O)NC2CCCCC2)nnc1-c1ccccc1F | nt | i | i | nt | i | nt
Cn1c(=O)c2c(nc(NCCCO)n2Cc2cccc(Br)c2)n(C)c1=O | i | i | i | i | 11 | i
